Converted amounts (≈) assume the structure as drawn. The source made the active and inactive calls. No cut-off for these calls is given here.
Legend:
Escherichia coli [1] = experiment: Antimicrobial activity against Escherichia coli at 10 ug; type: functional, organism-based
Summary of the method: (§1)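 Direct bioautography: each compound is spotted onto TLC plates and the solvent evaporated. The test organism is then grown directly on the plate. Growth inhibition is scored at the spot as active (+) or very active (++). Where a number is given, it is the radius in mm of the inhibition zone around the spot.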

Escherichia coli [2] = experiment: Antimicrobial activity against Escherichia coli at 5 ug; type: functional, organism-based; summary of the method: as §1
Escherichia coli [3] = experiment: Antimicrobial activity against Escherichia coli at 1 ug; type: functional, organism-based; summary of the method: as §1
Escherichia coli [4] = experiment: Antimicrobial activity against Escherichia coli at 0.1 ug; type: functional, organism-based; summary of the method: as §1
Micrococcus luteus [5] = experiment: Antimicrobial activity against Micrococcus luteus at 10 ug; type: functional, organism-based; summary of the method: as §1
Micrococcus luteus [6] = experiment: Antimicrobial activity against Micrococcus luteus at 5 ug; type: functional, organism-based; summary of the method: as §1
Micrococcus luteus [7] = experiment: Antimicrobial activity against Micrococcus luteus at 1 ug; type: functional, organism-based; summary of the method: as §1
Bacillus subtilis [8] = experiment: Antimicrobial activity against Bacillus subtilis at 10 ug; type: functional, organism-based; summary of the method: as §1
Bacillus subtilis [9] = experiment: Antimicrobial activity against Bacillus subtilis at 5 ug; type: functional, organism-based; summary of the method: as §1
Bacillus subtilis [10] = experiment: Antimicrobial activity against Bacillus subtilis at 1 ug; type: functional, organism-based; summary of the method: as §1
Penicillium oxalicum [11] = experiment: Antimicrobial activity against Penicillium oxalicum at 10 ug; type: functional; conditions: read-out: IZ; summary of the method: as §1
Penicillium oxalicum [12] = experiment: Antimicrobial activity against Penicillium oxalicum at 5 ug; type: functional; conditions: read-out: IZ; summary of the method: as §1
Penicillium oxalicum [13] = experiment: Antimicrobial activity against Penicillium oxalicum at 1 ug; type: functional; conditions: read-out: IZ; summary of the method: as §1
Penicillium oxalicum [14] = experiment: Antimicrobial activity against Penicillium oxalicum at 0.1 ug; type: functional; conditions: for zone of inhibition at 0.1 µg/disc: read-out: IZ; summary of the method: as §1
[15] = Inhibition of PKC
Penicillium oxalicum [16] = experiment: Antimicrobial activity against Penicillium oxalicum at 0.01 ug; type: functional; summary of the method: as §1
KB [17] = experiment: Cytotoxicity against human KB cells; type: functional; conditions: read-out: ED50 (the source's name)
Plasmodium falciparum [18] = experiment: Antimalarial activity against chloroquine-sensitive Plasmodium falciparum D6; type: functional, organism-based
Summary of the method: (§2)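 In vitro growth inhibition of Plasmodium falciparum clones D6 (chloroquine-sensitive) and W2 (chloroquine-resistant); IC50 reported in μg/mL.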

Plasmodium falciparum [19] = experiment: Antimalarial activity against chloroquine-resistant Plasmodium falciparum W2; type: functional, organism-based; summary of the method: as §2
[20] = Selectivity index, ratio of IC50 for human KB cells to IC50 for Plasmodium falciparum D6; type: toxicity, cell-based; conditions: KB cells versus Plasmodium falciparum D6, read-out: Ratio IC50
Summary of the method: (§3)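 Plasmodium falciparum clones were assayed in vitro: D6 (chloroquine-sensitive) and W2 (chloroquine-resistant). IC50 is in μg/mL. The selectivity index is the ratio of the antimalarial to the cytotoxic activity.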

[21] = Selectivity index, ratio of IC50 for human KB cells to IC50 for Plasmodium falciparum W2; type: toxicity, cell-based; conditions: KB cells versus Plasmodium falciparum W2, read-out: Ratio IC50; summary of the method: as §3
Lu1 = experiment: Cytotoxicity against human Lu1 cells; type: functional; conditions: read-out: ED50 (the source's name)
KB [22] = experiment: Cytotoxicity against vinblastine-sensitive human KB cells; type: functional; conditions: read-out: ED50 (the source's name)
KB [23] = experiment: Cytotoxicity against vinblastine-resistant human KB cells; type: functional; conditions: read-out: ED50 (the source's name)
Summary of the method: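 The vinblastine-resistant KB-V1 line was tested both with and without added vinblastine in the cultured tumour-cell cytotoxicity panel. Results are reported as ED50.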

LNCaP = experiment: Cytotoxicity against human LNCAP cells; type: functional; conditions: read-out: ED50 (the source's name)
ZR-75-1 = experiment: Cytotoxicity against human ZR-75-1 cells; type: functional; conditions: read-out: ED50 (the source's name)
Micrococcus luteus [24] = experiment: Antimicrobial activity against Micrococcus luteus at 0.1 ug; type: functional, organism-based; summary of the method: as §1
Bacillus subtilis [25] = experiment: Antimicrobial activity against Bacillus subtilis at 0.1 ug; type: functional, organism-based; summary of the method: as §1
[26] = target: Human immunodeficiency virus type 1 reverse transcriptase (Human immunodeficiency virus 1, UniProt Q72547); experiment: Inhibition of HIV1 RT at 200 uM
Summary of the method: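 HIV-1 reverse transcriptase inhibition was measured in an ELISA-based system.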

[27] = Inhibition of TK assessed as residual activity at 200 ug/ml
Summary of the method: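 The enzyme was tyrosine kinase p56lck, with test compounds at 200 μg/mL. The read-out is the remaining enzyme activity.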

Monocyte [28] = experiment: Inhibition of LPS-stimulated IL1 production in human monocytes; type: functional, cell-based
Monocyte [29] = experiment: Inhibition of IL1 biosynthesis in human monocytes; type: functional, cell-based

Row | SMILES | Activity (Escherichia coli [1]) | Activity (Escherichia coli [2]) | Activity (Escherichia coli [3]) | Activity (Escherichia coli [4]) | Activity (Micrococcus luteus [5]) | Activity (Micrococcus luteus [6]) | Activity (Micrococcus luteus [7]) | Activity (Bacillus subtilis [8]) | Activity (Bacillus subtilis [9]) | Activity (Bacillus subtilis [10]) | zone of inhibition at 10 µg/disc (Penicillium oxalicum [11]) | zone of inhibition at 5 µg/disc (Penicillium oxalicum [12]) | zone of inhibition at 1 µg/disc (Penicillium oxalicum [13]) | Activity (Penicillium oxalicum [16]) | EC50 (KB [17]) | IC50 (Plasmodium falciparum [18]) | IC50 (Plasmodium falciparum [19]) | selectivity ratio [20] | EC50 (Lu1) | EC50 (KB [22]) | further results
1 | CCCCCCCC/C=C(\Br)C(O)C(Br)Br (stereo not given) | Active | inactive | inactive | inactive | Active | Active | inactive | Active | Active | inactive | 8 mm | 8 mm | 5 mm | inactive | – | – | – | – | – | – | Activity (Penicillium oxalicum [14]): inactive; IC50 [15]: ≥ 200 µM
2 | OC(c1cc(C(F)(F)F)nc2c(C(F)(F)F)cccc12)C1CCCCN1 (stereo not given) [MEFLOQUINE] | – | – | – | – | – | – | – | – | – | – | – | – | – | – | 3.5 µg/mL (≈ 9.25 µM) | 0.005 µg/mL (≈ 0.0132 µM) | 0.001 µg/mL (≈ 0.00264 µM) | 710 | – | – | selectivity ratio [21]: 4380
3 | CCC[C@@H](O)C1=C(Br)/C(=C/Cl)OC1=O | Active | Active | Active | Active | Active | Active | Active | Active | Active | Active | 22 mm | 18 mm | 14 mm | – | 0.4 µg/mL (≈ 1.42 µM) | 5.9 µg/mL (≈ 21 µM) | > 10 µg/mL | < 1 | 1 µg/mL (≈ 3.55 µM) | 1.2 µg/mL (≈ 4.26 µM) | EC50 (KB [23]): 1.4 µg/mL (≈ 4.97 µM); EC50 (LNCaP): 3 µg/mL (≈ 10.7 µM); EC50 (ZR-75-1): 0.4 µg/mL (≈ 1.42 µM); Activity (Micrococcus luteus [24]): inactive; Activity (Bacillus subtilis [25]): inactive; zone of inhibition at 0.1 µg/disc (Penicillium oxalicum [14]): 6 mm; IC50 [26]: 700 µM; Activity [27]: 1.9%
4 | CCC[C@@H](OC(C)=O)C1=C(Br)/C(=C/I)OC1=O | Active | Active | inactive | inactive | Active | Active | Active | Active | Active | Active | 17 mm | 21 mm | 9 mm | inactive | 0.1 µg/mL (≈ 0.241 µM) | 4.6 µg/mL (≈ 11.1 µM) | > 10 µg/mL | < 1 | 1.5 µg/mL (≈ 3.61 µM) | 3.6 µg/mL (≈ 8.67 µM) | EC50 (KB [23]): 0.2 µg/mL (≈ 0.482 µM); EC50 (LNCaP): 2 µg/mL (≈ 4.82 µM); EC50 (ZR-75-1): < 0.1 µg/mL; Activity (Micrococcus luteus [24]): Active; Activity (Bacillus subtilis [25]): inactive; zone of inhibition at 0.1 µg/disc (Penicillium oxalicum [14]): 6 mm; IC50 [26]: 700 µM
5 | CCC(CCC(=O)C(Br)=C(Br)Br)OC(C)=O (stereo not given) | Active | Active | inactive | inactive | inactive | inactive | inactive | Active | Active | inactive | 8 mm | 9 mm | 6 mm | inactive | – | – | – | – | – | – | Activity (Penicillium oxalicum [14]): inactive; IC50 [15]: ≥ 200 µM; Activity [27]: 31.7%; IC50 (Monocyte [28]): 2 µM; IC50 (Monocyte [29]): 2 µM
6 | CCC[C@@H](O)C1=C(Br)C(=C(Br)Br)OC1=O | Active | Active | inactive | inactive | Active | Active | Active | Active | Active | Active | 20 mm | 23 mm | 17 mm | – | 0.5 µg/mL (≈ 1.23 µM) | 2.8 µg/mL (≈ 6.92 µM) | > 10 µg/mL | < 1 | 1.7 µg/mL (≈ 4.2 µM) | 0.6 µg/mL (≈ 1.48 µM) | EC50 (KB [23]): 9.5 µg/mL (≈ 23.5 µM); EC50 (LNCaP): 6.7 µg/mL (≈ 16.5 µM); EC50 (ZR-75-1): 0.3 µg/mL (≈ 0.741 µM); Activity (Micrococcus luteus [24]): Active; IC50 [26]: 700 µM; Activity [27]: 4.5%; zone of inhibition at 0.01 µg/disc (Penicillium oxalicum [16]; read-out: IZ): 4 mm

— ChEMBL document CHEMBL1158040, “Biological activities and 3D QSAR studies of a series of Delisea pulchra (cf. fimbriata) derived natural products” (J Nat Prod, 2006)
